We go through one compound from ChEMBL document CHEMBL3526081 (Drug Metab Dispos, 2011).

A short description of data set [1]: Drug metabolism in Swiss-Hauschka (ICR) mouse liver microsomes assessed as 5beta-hydroxylcinobufagin formation at 100 uM at 37 degC after 30 mins by UFLC-ESI-MS analysis in presence of NADPH-generating system. Type of data set: ADME. The conditions noted are these: 0.5 h. In outline: (§1)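 Liver microsomes (0.3 mg protein/ml) incubated with 100 µM substrate at 37°C for 30 min, in 100 mM potassium phosphate pH 7.4 with NADPH-generating system (1 mM NADP+, 10 mM glucose 6-phosphate, 1 unit/ml G6PDH, 4 mM MgCl2). Acetonitrile ≤1% final. Stopped with ice-cold acetonitrile and centrifuged. Metabolites identified by UFLC-ESI-MS and quantified by UFLC-DAD at 294 nm against authentic standard curves.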

Data set [2] deals with Liver microsome. Briefly: Drug metabolism in beagle dog liver microsomes assessed as 1alpha-hydroxylcinobufagin formation at 100 uM at 37 degC after 30 mins by UFLC-ESI-MS analysis in presence of 1 uM ketoconazole CYP3A4 inhibitor. The conditions noted are these: 0.5 h. Type of data set: ADME, Canis lupus familiaris. In outline: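 Chemical inhibition: selective P450 inhibitors (furafylline, sulfaphenazole, ketoconazole) added to liver microsome incubations in 100 mM potassium phosphate pH 7.4 with NADPH-generating system at 37°C. Hydroxylated metabolite formation quantified by UFLC at 294 nm against standards. Mean ± S.D. of three experiments in duplicate.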
For orientation: Microsomes from liver hold many membrane-bound enzymes, among them those of drug oxidation.

For data set [3], the system named is Liver microsome. Put plainly: Drug metabolism in beagle dog liver microsomes assessed as 1alpha-hydroxylcinobufagin formation per mg of protein at 100 uM at 37 degC after 30 mins by UFLC-ESI-MS analysis. Type of data set: ADME, Canis lupus familiaris. The conditions noted are these: 0.5 h. In outline: as §1
Data set [4] is described as follows: Ratio of Vmax/Km in Colony-bred Chinese Bama minipig liver microsomes assessed as 5beta-hydroxylcinobufaginn formation at 100 uM […] by UFLC-ESI-MS analysis. Type of data set: ADME, Sus scrofa. The conditions noted are these: pig, 0.5 h.
Data set [5] in a line: Ratio of Vmax/Km in cynomolgus monkey liver microsomes assessed as 5beta-hydroxylcinobufaginn formation at 100 uM […] by UFLC-ESI-MS analysis. It is filed as ADME, Macaca fascicularis. The conditions noted are these: 0.5 h.
The nature of data set [6]: Drug metabolism in Colony-bred Chinese Bama minipig liver microsomes assessed as 5beta-hydroxylcinobufagin formation at 100 uM at 37 degC after 30 mins by UFLC-ESI-MS analysis in presence of NADPH-generating system. Type of data set: ADME, Sus scrofa. The conditions noted are these: pig, 0.5 h. In outline:
as §1

The test system of data set [7] is Liver microsome. Briefly: Drug metabolism in human liver microsomes assessed as 5beta-hydroxylcinobufagin formation at 100 uM at 37 degC after 30 mins by UFLC-ESI-MS analysis in presence of 10 uM quinidine CYP2D6 inhibitor. Type of data set: ADME. The conditions noted are these: 0.5 h. In outline: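 Pooled human liver microsomes (10 donors, both sexes) in 100 mM potassium phosphate pH 7.4 were incubated with CB and a selective P450 inhibitor. Reaction was started with NADPH-generating system after 3 min preincubation at 37°C and stopped with ice-cold acetonitrile. Hydroxylated products were quantified by UFLC-DAD at 294 nm; three experiments in duplicate.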

Data set [8] is described as follows: Drug metabolism in Swiss-Hauschka (ICR) mouse liver microsomes assessed as 1alpha-hydroxylcinobufagin formation at 100 uM at 37 degC after 30 mins by UFLC-ESI-MS analysis in presence of NADPH-generating system. Type of data set: ADME. The conditions noted are these: 0.5 h. In outline: as §1

Broadly, the Vmax is the top rate of the reaction or transport when substrate is in excess. Take `CC(=O)O[C@H]1[C@H]2O[C@]23[C@@H]2CC[C@@H]4C[C@@H](O)CC[C@]4(C)[C@H]2CC[C@]3(C)[C@H]1c1ccc(=O)oc1` [CINOBUFAGIN]: the Drug metabolism entry was “metabolite_detected” in data set [1]; “metabolite_not_detected” in the data set on Liver microsome [2]; “metabolite_detected” in data set [6]; “metabolite_detected” with Liver microsome [7]; “metabolite_detected” in data set [8]. The Vmax in the data set on Liver microsome [3] was 1.28 nmol/min/mg. For the same compound, the results for the Vmax/Km in data set [4] and in data set [5] were 54.6 µL/min/mg and 216.5 µL/min/mg, respectively.
